We go through one compound from ChEMBL document CHEMBL5107962, “Covalent sortase A inhibitor ML346 prevents Staphylococcus aureus infection of Galleria mellonella” (RSC Med Chem, 2022).

Series [1] addresses Procathepsin L (Homo sapiens, UniProt P07711). Briefly: Inhibition of cathepsin L (unknown origin) using Cbz-Phe-Arg-AMC as substrate at 20 uM preincubated for 5 mins followed by substrate addition and measured after 10 mins by fluorometric assay. The settings on record: time 15.0 min. In short, it runs like this:
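Cbz-Phe-Arg-AMC added (40 µM for B, 80 µM for L) and fluorescence read at ex 380/em 460 nm over 10 min. E64 at 6.25 nM as control. Triplicates, two experiments.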

Series [2] has as its system Sortase A (Staphylococcus aureus), Q9S446 [UNDEFINED MUTATION]. The series is described as follows: Irreversible inhibition of recombinant Staphylococcus aureus sortase A deltaN24 expressed in Escherichia coli BL21(DE3) cells using Abz-LPATG-Dnp as substrate assessed as increase in Km preincubated for 60 mins followed by substrate addition and measured every 1 min for 15 mins by FRET-based assay. The settings on record: time 75.0 min. In short, it runs like this: (§1)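 SrtA (5 µM) incubated 1 h at room temperature with compound or DMSO, then inhibitor removed by centrifugal filtration. Aliquots taken before and after filtration were assayed with Abz-LPATG-Dnp (0.78–200 µM for Sa enzyme, 0.2–50 µM for Sp enzyme) at ex 309/em 420 nm for 15 min. Km fitted; MTSET as control; triplicates, run in duplicate.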

In series [3] the target is T1, Sortase A (Staphylococcus aureus, UniProt Q9S446). Briefly: Irreversible inhibition of recombinant Staphylococcus aureus sortase A deltaN24 expressed in Escherichia coli BL21(DE3) cells using Abz-LPATG-Dnp as substrate preincubated for 10 mins followed by substrate addition and measured every 1 min for 15 mins by FRET-based assay. In short, it runs like this: (§2)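 SaSrtAΔN24 preincubated with compound for 10, 20, 40 or 60 min before FRET IC50 determination with Abz-LPATG-Dnp in Tris pH 7.5, NaCl, CaCl2 buffer.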

Series [4] concerns Streptococcus pyogenes. The series is described as follows: Irreversible inhibition of recombinant Streptococcus pyogenes sortase A deltaN81 expressed in Escherichia coli BL21(DE3) cells using Abz-LPATG-Dnp as substrate assessed as increase in Km preincubated for 60 mins followed by substrate addition and measured every 1 min for 15 mins by FRET-based assay. The settings on record: time 75.0 min. In short, it runs like this: as §1

The nature of series [5]: Toxicity in Galleria mellonella larvae assessed as creamy colour appearance measured after 120 hrs. In short, it runs like this:
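G. mellonella larvae (2-2.5 cm, creamy), starved 24 h, injected with 10 µL compound in vehicle (5% DMSO, 20% PEG300, 75% PBS with 6.6% solutol HS-15). Kept at 37 °C; survival and appearance recorded over 120 h with photography. Three independent experiments.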

The test system of series [6] is Staphylococcus aureus. The series is described as follows: Antibiofilm activity against wild type Staphylococcus aureus Newman assessed as reduction in biofilm biomass at 25 to 200 uM incubated for 18 hrs by crystal violet staining based microplate reader analysis. In kind it is functional, organism-based. The settings on record: dose 25-200 µM. In short, it runs like this: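 S. aureus overnight culture diluted 1:1000 in TSB with inhibitor, grown static at 37 °C for 18 h. Wells rinsed with PBS, fixed with methanol 10 min, stained with 0.1% crystal violet 15 min. Stain dissolved in 33% acetic acid and A600 read. Three independent experiments, mean ± SEM.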

The target of series [7] is T1, Sortase A. Briefly: Irreversible inhibition of recombinant Staphylococcus aureus sortase A deltaN24 expressed in Escherichia coli BL21(DE3) cells using Abz-LPATG-Dnp as substrate preincubated for 20 mins followed by substrate addition and measured every 1 min for 15 mins by FRET-based assay. In short, it runs like this: as §2
Series [8] relates to Staphylococcus aureus. The series is described as follows: Anti-virulence activity against Staphylococcus aureus Newman harbouring deltasrtA mutant assessed as decrease in cell-wall anchored SpA level at 25 to 200 uM by FITC-labelled human IgG based […]. In kind it is functional, organism-based. The settings on record: dose 25-200 µM. In short, it runs like this:
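S. aureus grown in TSB (1:1000 dilution) with inhibitor until A600 1.0. Washed cells incubated with FITC-labelled human IgG in PBS for 30 min at room temperature in the dark, rinsed, and read by fluorescence. Three technical replicates, three independent experiments. Mean ± SEM, unpaired two-tailed Student's t test (n = 3).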
(A western blot detects proteins with antibodies after separation by electrophoresis.)

Series [9] has as its target T1, Sortase A. Briefly: Irreversible inhibition of recombinant Staphylococcus aureus sortase A deltaN24 expressed in Escherichia coli BL21(DE3) cells using Abz-LPATG-Dnp as substrate preincubated for 60 mins followed by substrate addition and measured every 1 min for 15 mins by FRET-based assay. In short, it runs like this:
as §2

Activity calls are given as the source filed them. No cut-off for these calls is given here.

Procathepsin L, sequence (P07711 114-333 limits assumed): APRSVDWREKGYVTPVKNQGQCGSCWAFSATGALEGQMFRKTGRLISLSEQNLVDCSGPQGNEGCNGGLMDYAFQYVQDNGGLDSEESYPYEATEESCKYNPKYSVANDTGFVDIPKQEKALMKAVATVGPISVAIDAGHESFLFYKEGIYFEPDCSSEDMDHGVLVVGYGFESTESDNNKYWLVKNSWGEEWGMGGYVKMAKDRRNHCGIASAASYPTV

The term IC50 denotes the midpoint of a concentration-inhibition curve. In the case of `COc1ccc(/C=C/C=C2C(=O)NC(=O)NC2=O)cc1`, the inhibition result in [1], in series [2] and in series [4] was “Active” in each case. Further, the IC50 stood at 1100 nM in [3], 500 nM in series [7] and 300 nM in series [9]. Moreover, in [5], the Activity entry is listed as “Non-Toxic”. In addition, the outcome in series [6] and in series [8] was Active.
